HKDC1 inh: HKDC1 hexokinase inhibitors, primary screen, biochemical, fluorescence, uHTS | recombinant HKDC1, G6PDH/diaphorase resazurin coupled fluorescence | Q2TB90 | 340,000 tested, 0.16% active | inhibition, % at 20 µM;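 active = inhibition above about 35% when tested at 20 µM, limit read from the data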;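 note: plate controls were DMSO wells with enzyme for no effect and DMSO wells lacking enzyme for full effect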
Target sequence (Q2TB90 whole entry, looked up): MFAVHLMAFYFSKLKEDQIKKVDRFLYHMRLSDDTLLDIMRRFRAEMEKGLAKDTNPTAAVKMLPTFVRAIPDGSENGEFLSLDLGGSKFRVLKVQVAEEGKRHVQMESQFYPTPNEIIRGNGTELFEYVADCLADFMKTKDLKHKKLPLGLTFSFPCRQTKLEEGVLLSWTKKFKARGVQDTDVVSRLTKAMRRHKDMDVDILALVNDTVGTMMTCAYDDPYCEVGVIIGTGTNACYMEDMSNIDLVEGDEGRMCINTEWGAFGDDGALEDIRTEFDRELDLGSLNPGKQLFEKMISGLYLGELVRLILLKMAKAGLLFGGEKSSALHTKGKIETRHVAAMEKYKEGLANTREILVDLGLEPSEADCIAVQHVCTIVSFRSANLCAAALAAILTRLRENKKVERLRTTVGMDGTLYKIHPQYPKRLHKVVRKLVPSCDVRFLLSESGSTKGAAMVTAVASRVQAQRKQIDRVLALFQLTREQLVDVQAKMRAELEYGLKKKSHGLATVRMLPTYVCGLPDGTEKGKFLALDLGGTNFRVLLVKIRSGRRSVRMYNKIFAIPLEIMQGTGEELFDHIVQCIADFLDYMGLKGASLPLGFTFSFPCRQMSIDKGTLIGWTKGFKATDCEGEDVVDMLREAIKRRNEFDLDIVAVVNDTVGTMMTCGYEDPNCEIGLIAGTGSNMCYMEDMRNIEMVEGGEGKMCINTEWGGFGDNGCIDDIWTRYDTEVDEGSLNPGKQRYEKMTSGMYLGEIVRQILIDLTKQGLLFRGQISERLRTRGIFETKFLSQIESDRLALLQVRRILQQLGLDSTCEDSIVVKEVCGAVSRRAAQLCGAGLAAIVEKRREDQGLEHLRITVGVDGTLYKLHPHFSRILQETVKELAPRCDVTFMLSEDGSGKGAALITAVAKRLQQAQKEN
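test system = in-house recombinant HK5 (HKDC1) enzyme | amount = HKDC1 at 5 µg/mL | control set = DMSO-enzyme wells negative, buffer-substituted wells positive | compound = one dose of 20 µM, 1% DMSO | schedule = reaction time 90 min, room temperature, protected from light | technique = resorufin fluorescence at 613 nm | reagent = glucose with 1 mM ATP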
PGE2 EP2 inh: human EP2 receptor antagonists, primary screen, TR-FRET cAMP, C6 glioma cells | Prostaglandin E2 receptor EP2 subtype (Homo sapiens), P43116 | C6 glioma cells expressing human EP2; cells stimulated with saturating PGE2 | inhibition, % at 25 µM | 260,000 tested, 0.52% active;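 active = percent inhibition above 40 after rounding to a whole number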;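 note: rat C6 glioma host cells with rolipram phosphodiesterase inhibitor present; the protocol text gives 20 µM as final concentration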
EP2 mod: EP2 receptor modulators, cAMP readout, primary screen, cell-based, HTRF cAMP, PGE2 stimulation. EP2-expressing cells, cAMP HTRF FRET, PGE2 co-stimulation. induction, % at 25 µM. 260,000 tested, 0.83% active. AID 940, 2007;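 active = compounds whose cAMP rise, as percent of the full-agonist control response, exceeds 60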;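 note: rat C6 glioma line stably carrying human EP2 under a CMV promoter; the protocol text gives 20 µM as final concentration; 100% = response of wells given 1 µM PGE2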
TbHK1 inh: Trypanosoma brucei hexokinase 1 inhibitors, primary screen, biochemical, G6PDH-coupled NADH absorbance, MLSCN library. hexokinase 1 [Trypanosoma brucei]. recombinant TbHK1, G6PDH-coupled NADH A340. inhibition, % at 10 µM. 220,000 tested, 0.11% active;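 active = inhibition of 50% or more in the single-dose primary screen; inactive = inhibition below 50%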
PHOSPHO1 inh: PubChem AID 1565; inhibition, % at 13.3 µM; 290,000 tested, 1.1% active; Phosphoethanolamine/phosphocholine phosphatase (Homo sapiens), Q8TCT1; recombinant PHOSPHO1, absorbance phosphatase assay; in the data active = inhibition above about 60%
PfGluPho inh: PfG6PD enzyme inhibitors, primary screen, biochemical, fluorescence intensity, uHTS. glucose-6-phosphate dehydrogenase-6-phosphogluconolactonase (Plasmodium falciparum 3D7). PfGluPho enzyme, NADPH resazurin-diaphorase fluorescence. inhibition, % at 20 µM. 350,000 tested, 0.78% active. AID 504690, 2011;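 active = inhibition reaching at least a set limit at 20 µM in the primary screen, cut at about 59% in these data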;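 note: 0% = DMSO wells with substrate and 100% = DMSO wells lacking glucose-6-phosphate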
EP2 confirm: cAMP induction in EP2, EP4, beta2-AR and parental cells, confirmation, counter-screen for EP2 modulator project, cell-based, five parallel assays, C6 glioma, HEK293; shares compounds with EP2 mod; cAMP HTRF induction; plus low (about EC15) PGE2 agonist; calls only at 20 µM (by protocol); 1,300 tested, 47% active;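 active = cAMP induction above 50% in the main assay while under 30% in all four parallel counter assays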;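 note: rat C6 glioma cells stably expressing human EP2 receptor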
* marks the source's active call; other numbers are inactive results; i = inactive; nt = no result given; + = active, no number; ! = not active in a repeat. Rows were chosen to be rich in hits. Some 2.5% of all compounds tested hit in one or more screens of this group.

SMILES	HKDC1 inh	PGE2 EP2 inh	EP2 mod	TbHK1 inh	PHOSPHO1 inh	PfGluPho inh	EP2 confirm
Cc1ccc(NC(=O)c2cnccn2)c(Br)c1	-4	nt	nt	nt	34	-4	nt
CCOC(=O)c1c(C2COc3ccccc3O2)csc1N (stereo not given)	1	8	70*	2	19	-4	+
Cc1cc2cc(CN(Cc3nnnn3C3CCCCC3)CC3CCCO3)c(=O)[nH]c2cc1C (stereo not given)	16	7	65*!	-9	7	15	i
Cn1nc(-c2ccccc2)c(-c2nc(-c3cccc(C(F)(F)F)c3)no2)c1Cl	-5	10	51	6	15	15	i
COc1ccc(CNC(=O)c2cc3n(n2)C(C(F)(F)F)CC(c2ccc4c(c2)OCO4)N3)cc1 (stereo not given)	nt	11	-10	nt	nt	nt	nt
O=C(O)c1cc2c(s1)-c1ccccc1OC2	-4	12	86*	-30	1	-9	i
COc1ccc(NC(=O)Cn2nc(C(F)(F)F)c3c2CCC3)cc1OC	nt	14	-32	nt	nt	nt	nt
Cc1ccnc(NS(=O)(=O)c2cccs2)c1	-15	8	83*	-1	10	0	i
Cc1oc2ccccc2[n+]1CCCS(=O)(=O)[O-]	nt	10	-33	nt	nt	nt	nt
CCOC(=O)C(C)Sc1ncc(OC)c(Sc2ccc(Cl)cc2)n1 (stereo not given)	-1	2	68*	-1	-22	-6	+
Cn1c(-c2sc3cc(C(F)(F)F)cnc3c2-c2ccccn2)n[nH]c1=S	9	9	32	-27	-97	24	nt
COc1cccc(N(CC(=O)N2CCN(c3ccccc3F)CC2)S(C)(=O)=O)c1	nt	4	13	nt	nt	nt	nt
COc1ccc(-n2c(=S)[nH]c3c(oc4ccccc43)c2=O)cc1	12	12	68*	-6	-8	40	i
Cc1ccc(C)c(CN2C(=O)C(C)Oc3ccc(C)cc32)c1 (stereo not given)	-8	4	80*	-2	2	-7	+
Cc1nc2c(-c3ccc(F)cc3)c(C)nn2c(NCCCN2CCCC2=O)c1C	nt	nt	-123	nt	nt	nt	nt
CCN(CC)S(=O)(=O)c1ccc(C(=O)Nc2cc3oc4ccccc4c3cc2OC)cc1	-6	5	4	-12	6	-9	nt
O=C(O)CCC(=O)c1ccc2c(c1)OCCO2	-7	8	19	-4	-4	4	nt
CCOC(=O)c1cc2sc(C)cc2n1C(C)C(=O)OCC (stereo not given)	-2	7	65*	-6	10	15	i
C[C@H](CN(C)C)C(=O)c1ccccc1C(=O)O	nt	8	51	nt	nt	nt	i
CCOC(=O)CN(C)C(=O)CCc1nnc(-c2ccc(-c3ccccc3)cc2)o1	-1	nt	nt	nt	-28	2	nt
COCC(=O)Nc1sc2c(c1C(=O)OC)CCCC2	6	0	2	2	2	4	nt
Cc1cccc2cc(CN(CCCO)C(=S)NCCCN3CCOCC3)c(=O)[nH]c12	nt	8	-37	nt	nt	nt	nt
COc1ccc(CSC2=C(C#N)C(=O)NC3(CCCCC3)S2)cc1	nt	37	54	nt	nt	6	i
Cc1cc(=O)c2cc(Br)ccc2[nH]1	-5	4	7	-17	-38	-3	nt
COc1ccccc1OCCN(C)C(=O)Cn1cnc2sc(C)cc2c1=O	nt	4	-47	nt	nt	nt	nt
SMILES	HKDC1 inh	PGE2 EP2 inh	EP2 mod	TbHK1 inh	PHOSPHO1 inh	PfGluPho inh	EP2 confirm
CCOC(=O)c1oc2ccccc2c1NC(=O)c1ccccc1OC	-3	10	79*	-8	25	2	+
Cc1cc(Nc2ccc(Br)cc2)n2nc(C)nc2n1	2	5	88*	-2	2	0	i
CCCc1nc(SCC(=O)NNC(=O)CC)c2c(C)c(C)sc2n1	nt	12	23	nt	nt	nt	nt
CCc1[nH]c2ccc(C(=O)N3CCC(CCn4ccnc4C)CC3)cc2c1C	nt	4	-34	nt	nt	nt	nt
CCC(=O)N1CCN(c2ccc(NC(=O)COc3ccccc3C)cc2)CC1	nt	6	-2	nt	nt	nt	nt
COC(=O)Cn1c2ccc(OC)cc2c2nc(C)sc21	-21	12	3	-9	-6	3	nt
CCOc1ccc(N(CC(=O)N2CCC(C(N)=O)CC2)S(=O)(=O)c2ccc(C)cc2)cc1	nt	18	7	nt	nt	nt	nt
CCCCC(=O)Nc1sc2c(c1C(=O)OCC)CCC(C=O)=C2Cl	nt	5	63*	4	38	nt	+
Cc1cccc(C)c1OC(=O)C(c1ccccc1)c1ccccc1	-5	19	66*	3	14	-6	i
C=CCNC(=O)CN1CCC(N2CCCCC2)CC1	nt	9	-7	nt	nt	nt	nt
Cc1cc2nnc(SCC(=O)Nc3cccc(Cl)c3)n2c2ccccc12	nt	10	-4	nt	nt	nt	nt
S=c1[nH]nc(-c2ccc3ccccc3n2)n1-c1cc(Cl)cc(Cl)c1	17	34	41	-4	1	57	nt
CCN(CC)C(=O)N1CCC(c2cccnc2)CC1	nt	6	-13	nt	nt	nt	nt
COC(=O)c1sc2nc(-c3ccccc3)c3c(c2c1N)CCCC3	-1	13	73*	8	-40	-15	i
CCOc1cc(S(=O)(=O)NCCc2cccc(C)c2)c(OCC)cc1-n1cnnn1	18	5	68*	-8	-18	-7	i
CCc1nc(SCC(=O)Nc2cc(Cl)ccc2OC)c2c(C)c(C)sc2n1	nt	6	55	nt	nt	nt	nt
CCOc1ccc2[nH]c(C(=O)N3CCC(OCc4ccccc4)CC3)c(C)c2c1	nt	11	-89	nt	nt	nt	nt
Cn1cc(C(O)CN2CCN(c3ccccc3)CC2)c2ccccc21 (stereo not given)	nt	5	-44	nt	nt	nt	nt
CCO/C(C)=C/c1sc2ccc(Cl)cc2[n+]1CCCS(=O)(=O)[O-]	nt	9	-5	nt	nt	nt	nt
